Source: ChEMBL document CHEMBL1149770, “Synthesis and antimicrobial studies of novel dichlorofluorophenyl containing aminotriazolothiadiazines” (2008)
Converted amounts (≈) assume the structure as drawn.

Key:
[1] = test system: Staphylococcus aureus; experiment: Antibacterial activity against Staphylococcus aureus ATCC 25923 after 24 hrs by broth dilution technique; type: functional; settings: ATCC 25923, 24 h
In short: (§1)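 MIC by broth dilution in nutrient broth with logarithmic serial twofold dilutions of compound. Inoculum approx. 5×10^5 c.f.u actively dividing bacteria. Incubated 24 h at 37 °C, growth monitored visually and spectrophotometrically. MIC taken as the lowest concentration (highest dilution) arresting growth. Ciprofloxacin reference.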

[2] = test system: Escherichia coli; experiment: Antibacterial activity against Escherichia coli ATCC 25922 after 24 hrs by broth dilution technique; type: functional; settings: ATCC 25922, 24 h; in short: as §1
[3] = test system: Aspergillus flavus; experiment: Antifungal activity against Aspergillus flavus after 48 hrs […]; type: functional
[4] = test system: Staphylococcus aureus; experiment: Antibacterial activity against Staphylococcus aureus ATCC 25923 assessed as inhibition zone diameter after 24 hrs […]; type: functional
In short: (§2)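 Disc diffusion on nutrient agar. Inoculum 1-2 × 10^7 c.f.u/ml (0.5 McFarland) spread over the plate surface. Sterile 6.25 mm filter-paper discs soaked in a known concentration of compound. Solvent and growth controls included. Plates incubated inverted 24 h at 37 °C, then inhibition zone diameter measured in mm. Ciprofloxacin reference.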

[5] = test system: Candida albicans; experiment: Antifungal activity against Candida albicans assessed as inhibition zone diameter […] by agar dilution method; type: functional
In short: (§3)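 Compounds in DMSO placed in punched wells on Sabouraud agar (peptone, glucose, agar, pH 5.7) lawned with saline spore suspension. Plates pre-dried 1 h at 37 °C. Controls in triplicate, incubation at 37 °C for 3-4 days, then inhibition zone diameter read in mm. Amphotericin B reference.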

[6] = test system: Aspergillus flavus; experiment: Antifungal activity against Aspergillus flavus assessed as inhibition zone diameter […] by agar dilution method; type: functional; in short: as §3
[7] = test system: Pseudomonas aeruginosa; experiment: Antibacterial activity against Pseudomonas aeruginosa ATCC 27853 assessed as inhibition zone diameter after 24 hrs […]; type: functional; in short: as §2
[8] = test system: Aspergillus fumigatus; experiment: Antifungal activity against Aspergillus fumigatus assessed as inhibition zone diameter […] by agar dilution method; type: functional; in short: as §3
[9] = test system: Klebsiella pneumoniae; experiment: Antibacterial activity against Klebsiella pneumoniae after 24 hrs by broth dilution technique; type: functional; in short: as §1
[10] = test system: Streptococcus pyogenes; experiment: Antibacterial activity against Streptococcus pyogenes assessed as inhibition zone diameter after 24 hrs by disc diffusion method
[11] = test system: Candida albicans; experiment: Antifungal activity against Candida albicans after 48 hrs […]; type: functional
[12] = test system: Talaromyces marneffei; experiment: Antifungal activity against Penicillium marneffei assessed as inhibition zone diameter […] by agar dilution method; type: functional; in short: as §3
[13] = test system: Pseudomonas aeruginosa; experiment: Antibacterial activity against Pseudomonas aeruginosa ATCC 27853 after 24 hrs by broth dilution technique; type: functional; settings: ATCC 27853, 24 h; in short: as §1
[14] = test system: Klebsiella pneumoniae; experiment: Antibacterial activity against Klebsiella pneumoniae assessed as inhibition zone diameter after 24 hrs […]; type: functional; in short: as §2
[15] = test system: Trichophyton mentagrophytes; experiment: Antifungal activity against Trichophyton mentagrophytes assessed as inhibition zone diameter […] by agar dilution method; type: functional; in short: as §3
[16] = test system: Aspergillus fumigatus; experiment: Antifungal activity against Aspergillus fumigatus after 48 hrs […]; type: functional
[17] = test system: Talaromyces marneffei; experiment: Antifungal activity against Penicillium marneffei after 48 hrs […]; type: functional
[18] = test system: Streptococcus pyogenes; experiment: Antibacterial activity against Streptococcus pyogenes after 24 hrs by broth dilution technique; type: functional; in short: as §1
[19] = test system: Trichophyton mentagrophytes; experiment: Antifungal activity against Trichophyton mentagrophytes after 48 hrs […]; type: functional

MIC [1]: 6.25 µg/mL (≈ 14.5 µM)
MIC [2]: 6.25 µg/mL (≈ 14.5 µM)
MIC [3]: 6.25 µg/mL (≈ 14.5 µM)
MIC [9]: 6.25 µg/mL (≈ 14.5 µM)
MIC [11]: 6.25 µg/mL (≈ 14.5 µM)
MIC [13]: 6.25 µg/mL (≈ 14.5 µM)
MIC [16]: 6.25 µg/mL (≈ 14.5 µM)
MIC [17]: 6.25 µg/mL (≈ 14.5 µM)
MIC [18]: 6.25 µg/mL (≈ 14.5 µM)
MIC [19]: 6.25 µg/mL (≈ 14.5 µM)
Structure (SMILES): Nn1c(SCC(=O)Nc2ccc(F)cc2)nnc1-c1cc(F)c(Cl)cc1Cl
inhibition zone (IZ) [4]: 23 mm
inhibition zone (IZ) [5]: 19 mm
inhibition zone (IZ) [6]: 21 mm
inhibition zone (IZ) [7]: 30 mm
inhibition zone (IZ) [8]: 19 mm
inhibition zone (IZ) [10]: 22 mm
inhibition zone (IZ) [12]: 24 mm
inhibition zone (IZ) [14]: 21 mm
inhibition zone (IZ) [15]: 17 mm
